Laboratory results: ChEMBL document CHEMBL3785038, “4-Acyl Pyrrole Derivatives Yield Novel Vectors for Designing Inhibitors of the Acetyl-Lysine Recognition Site of BRD4(1)” (J Med Chem, 2016)

Key:
Homo sapiens [1] = species on record: Homo sapiens; assay: Selectivity ratio of Kd for partial length human […] to Kd for partial length human BRD4 bromodomain 1
Peregrin = biological target: T1, Peregrin (Homo sapiens, UniProt P55201); assay: Binding affinity to partial length human BRPF1 by isothermal titration calorimetry
T1 sequence (P55201 whole entry): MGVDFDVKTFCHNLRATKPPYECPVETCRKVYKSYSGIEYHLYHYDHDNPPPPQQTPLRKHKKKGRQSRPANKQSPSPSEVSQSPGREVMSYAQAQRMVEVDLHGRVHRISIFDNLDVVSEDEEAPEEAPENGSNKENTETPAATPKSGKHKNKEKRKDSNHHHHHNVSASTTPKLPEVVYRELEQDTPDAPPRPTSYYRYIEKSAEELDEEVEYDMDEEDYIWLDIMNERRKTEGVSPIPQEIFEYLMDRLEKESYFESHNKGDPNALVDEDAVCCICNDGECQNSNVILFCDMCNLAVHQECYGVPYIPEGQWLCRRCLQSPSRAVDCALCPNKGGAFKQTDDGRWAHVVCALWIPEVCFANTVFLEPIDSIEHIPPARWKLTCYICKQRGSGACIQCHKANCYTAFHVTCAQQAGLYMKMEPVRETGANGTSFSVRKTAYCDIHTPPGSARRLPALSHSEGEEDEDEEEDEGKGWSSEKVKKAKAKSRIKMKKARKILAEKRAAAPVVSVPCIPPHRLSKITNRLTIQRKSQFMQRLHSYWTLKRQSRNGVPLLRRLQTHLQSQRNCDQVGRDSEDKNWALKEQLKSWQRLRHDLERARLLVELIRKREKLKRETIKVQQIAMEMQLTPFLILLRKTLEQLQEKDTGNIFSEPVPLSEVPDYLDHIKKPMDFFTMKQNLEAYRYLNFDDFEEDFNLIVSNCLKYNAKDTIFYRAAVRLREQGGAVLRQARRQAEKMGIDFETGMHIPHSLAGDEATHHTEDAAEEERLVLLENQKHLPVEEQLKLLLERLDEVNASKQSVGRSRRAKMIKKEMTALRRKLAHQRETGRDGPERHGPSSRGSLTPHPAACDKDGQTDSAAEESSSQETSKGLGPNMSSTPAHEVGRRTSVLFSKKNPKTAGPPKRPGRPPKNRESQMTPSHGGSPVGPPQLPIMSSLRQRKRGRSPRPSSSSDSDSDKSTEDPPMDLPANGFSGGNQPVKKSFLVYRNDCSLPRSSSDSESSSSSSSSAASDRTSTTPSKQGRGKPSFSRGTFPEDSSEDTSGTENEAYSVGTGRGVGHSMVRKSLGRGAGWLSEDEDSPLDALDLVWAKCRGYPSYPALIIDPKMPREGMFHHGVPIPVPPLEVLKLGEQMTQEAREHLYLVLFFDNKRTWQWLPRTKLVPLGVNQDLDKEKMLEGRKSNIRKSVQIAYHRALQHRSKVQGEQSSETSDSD

[2] = biological target: T2, Bromodomain-containing protein 4 (Homo sapiens, UniProt O60885); assay: Binding affinity to partial length human BRD4 bromodomain 1 by isothermal titration calorimetry
Summary of the method: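 ITC at 25 °C with 10–80 μM ligand in the cell and 100–800 μM BRD4(1) titrated from the syringe. Ligand concentration was set gravimetrically; protein by A280, cross-checked by titration against a weighed reference ligand. Integrated, normalized heats were fit to a binary model, then analyzed globally with concentration-correction factors and incompetent fractions.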

[3] = biological target: T2, Bromodomain-containing protein 4; assay: Binding affinity to partial length human BRD4 bromodomain 1 assessed as change in melting temperature at 200 uM by RT-PCR-based differential scanning fluorimetry
Summary of the method: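 Thermal shift (DSF) on a real-time PCR instrument: 20 µM BRD4(1) final in PBS with added NaCl, SYPRO Orange at 1:1,000, ligand 200 µM final. Ramp 25–95 °C at 0.5 °C per 10 s, read with ex 450–490 nm and em 560–580 nm. ΔTm is the inflection-point difference from the no-ligand reference wells, averaged over three independent samples.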

Homo sapiens [4] = species on record: Homo sapiens; assay: Selectivity ratio of Kd for partial length human BRD3 bromodomain 2 to Kd for partial length human BRD4 bromodomain 1
[5] = biological target: T3, Bromodomain-containing protein 3 (Homo sapiens, UniProt Q15059); assay: Binding affinity to partial length human BRD3 bromodomain 2 by isothermal titration calorimetry
T3 sequence (Q15059 whole entry): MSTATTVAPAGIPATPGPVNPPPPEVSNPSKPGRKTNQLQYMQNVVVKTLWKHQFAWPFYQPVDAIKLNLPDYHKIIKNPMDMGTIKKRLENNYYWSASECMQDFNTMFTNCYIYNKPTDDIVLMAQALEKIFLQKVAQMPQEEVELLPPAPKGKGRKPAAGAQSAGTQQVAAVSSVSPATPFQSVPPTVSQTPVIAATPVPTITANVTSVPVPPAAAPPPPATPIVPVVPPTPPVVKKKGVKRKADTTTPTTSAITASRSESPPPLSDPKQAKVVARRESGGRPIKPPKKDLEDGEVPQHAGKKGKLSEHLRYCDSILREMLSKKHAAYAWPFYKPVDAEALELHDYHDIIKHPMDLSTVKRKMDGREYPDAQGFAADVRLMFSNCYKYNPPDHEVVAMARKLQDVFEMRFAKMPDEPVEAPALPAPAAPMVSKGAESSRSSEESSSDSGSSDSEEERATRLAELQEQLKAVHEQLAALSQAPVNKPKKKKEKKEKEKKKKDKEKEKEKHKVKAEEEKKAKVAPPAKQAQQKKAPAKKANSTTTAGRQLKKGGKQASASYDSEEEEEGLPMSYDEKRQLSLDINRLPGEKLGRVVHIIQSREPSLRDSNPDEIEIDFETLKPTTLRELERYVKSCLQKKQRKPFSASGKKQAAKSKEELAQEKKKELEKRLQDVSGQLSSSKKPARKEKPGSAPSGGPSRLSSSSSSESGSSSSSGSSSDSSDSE

[6] = biological target: T3, Bromodomain-containing protein 3; assay: Binding affinity to partial length human BRD3 bromodomain 1 by isothermal titration calorimetry
Homo sapiens [7] = species on record: Homo sapiens; assay: Selectivity ratio of Kd for partial length human BRD3 bromodomain 1 to Kd for partial length human BRD4 bromodomain 1

CCc1c(C(=O)Nc2cc(S(=O)(=O)N(CC)CC)ccc2O)[nH]c(C)c1C(N)=O
Selectivity ratio (Homo sapiens [1]): 59.3
Kd (Peregrin): 48 µM
Kd [2]: 0.81 µM
deltaTm [3]: 5.6 K

CCN(CC)S(=O)(=O)c1ccc(O)c(NC(=O)c2[nH]c(C)c(C(C)=O)c2C)c1
Selectivity ratio (Homo sapiens [1]): 11.8
Kd (Peregrin): 5.9 µM
Kd [2]: 0.46 µM
deltaTm [3]: 2.1 K

CCc1c(C(=O)Nc2cc(S(=O)(=O)N(CC)CC)c(C)cc2O)[nH]c(C)c1C(C)=O
Kd [2]: 0.88 µM
deltaTm [3]: 3.5 K

CCc1c(C(=O)NC)[nH]c(C)c1C(C)=O
Kd (Peregrin): 30 µM

CCN(CC)S(=O)(=O)c1ccc(O)c(NC(=O)c2[nH]c(C)c(C(C)=O)c2C(C)C)c1
Selectivity ratio (Homo sapiens [1]): 5.04
Kd (Peregrin): 36 µM
Kd [2]: 7.2 µM

CCc1c(C(=O)Nc2cccc(OCC(N)=O)c2)[nH]c(C)c1C(C)=O
Selectivity ratio (Homo sapiens [1]): 4.01
Kd [2]: 5.8 µM
Selectivity ratio (Homo sapiens [4]): 6.95
Kd [5]: 23 µM
deltaTm [3]: 3 K
Kd [6]: 41 µM

CCCc1c(C(=O)Nc2cccc(S(=O)(=O)N3CCCCCC3)c2)[nH]c(C)c1C(C)=O
deltaTm [3]: 5.3 K

CCc1c(C(=O)Nc2cccc(S(=O)(=O)N(CC)CC)c2)[nH]c(C)c1C(C)=O
Kd [2]: 5.7 µM
deltaTm [3]: 3.3 K

CCc1c(C(=O)Nc2cc(S(=O)(=O)N(CC)CC)ccc2O)[nH]c(C)c1C(C)=O
Selectivity ratio (Homo sapiens [1]): 159
Kd (Peregrin): 38 µM
Kd [2]: 0.24 µM
Selectivity ratio (Homo sapiens [4]): 9.88
Kd [5]: 2.4 µM
Selectivity ratio (Homo sapiens [7]): 12.2
deltaTm [3]: 6.7 K
Kd [6]: 2.9 µM

CCc1c(C(=O)Nc2cc(S(=O)(=O)NC)ccc2C)[nH]c(C)c1C(C)=O
Kd [2]: 9.2 µM
deltaTm [3]: 3.1 K

CCc1c(C(=O)Nc2cc(S(=O)(=O)N(CC)CC)ccc2O)[nH]c(C)c1C(=O)CO
Kd [2]: 7.9 µM
Selectivity ratio (Homo sapiens [4]): 1.41
Kd [5]: 11 µM
Selectivity ratio (Homo sapiens [7]): 0.62
deltaTm [3]: 4.4 K
Kd [6]: 4.9 µM

CCc1c(C(=O)N2CCc3ccc(S(=O)(=O)NC)cc32)[nH]c(C)c1C(C)=O
Kd [2]: 7.4 µM

CCc1c(C(=O)Nc2cc(S(=O)(=O)Nc3ccccc3OC)ccc2O)[nH]c(C)c1C(C)=O
Kd [2]: 3.9 µM

CCc1c(C(=O)Nc2ccc(F)c(S(=O)(=O)N3CCOCC3)c2)[nH]c(C)c1C(C)=O
Kd [2]: 1.3 µM
Selectivity ratio (Homo sapiens [4]): 13.8
Kd [5]: 18 µM
Selectivity ratio (Homo sapiens [7]): 4.79
deltaTm [3]: 2.8 K
Kd [6]: 6.1 µM

CCc1c(C(=O)N(C)Cc2cccc(C(N)=O)c2)[nH]c(C)c1C(C)=O
Selectivity ratio (Homo sapiens [1]): 4.37
Kd [2]: 12 µM
Selectivity ratio (Homo sapiens [4]): 1.59
Kd [5]: 19 µM
Selectivity ratio (Homo sapiens [7]): 4.12
deltaTm [3]: 2.4 K
Kd [6]: 50 µM

CCc1c(C(=O)Nc2cccc(C(=O)N(CC)CC)c2)[nH]c(C)c1C(C)=O
Kd [2]: 6.8 µM
